Assay: Toxicity liver stage against HepG2, at 10uM
Type: cell-based
Parameters: test concentration 10 uM, cell line HepG2-A16-CD81EGFP
Details: human, HepG2-A16-CD81EGFP cells; read-out: INHIBITION
Procedure, shortened: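 Uninfected HepG2-A16-CD81EGFP cells, 3 × 10^3 per well, 1536-well, plated on prespotted compound at 10 μM final, parasite-free screening media added to match infected plates; puromycin 10 μM positive, DMSO 0.5% negative; run in parallel with 48 h PbLuc assay at 37 °C, 5% CO2; viability by CellTiter-Glo luminescence, normalized to controls.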

Row | SMILES | cytotoxicity at 10 µM
1 | Cc1nc(CCNC(=O)NC2CCN(c3ncccn3)CC2)cs1 | -11.8%
2 | O=C(NCCOc1ncc(Cl)cc1Cl)c1ccncc1F | -3.78%
3 | Cc1cccc(C)c1C(=O)N1C[C@@H](CN2CCOCC2)[C@@H](CO)C1 | 0.0453%
4 | COCCN1CC(C(=O)N(C)Cc2cc(-c3cccnc3)no2)CC1=O (stereo not given) | -1.99%
5 | O=C(CNc1cc(-c2ccccc2)nc2ccnn12)NC1CC1 | -10.5%
6 | CCCc1nnc(N(C)CC2CCCN(CC)C2)o1 (stereo not given) | -4.1%
7 | CCn1nc(CC(C)C)cc1C(=O)N1CC(N2CCCCC2C)C1 (stereo not given) | -12.4%
8 | CCn1nccc1C(=O)N1CCCCC1CCc1ccc(O)cc1 (stereo not given) | 2.62%
9 | Cc1ccc(C)c(OCCN(C)C(=O)CCc2cn[nH]c2)c1 | 1.69%
10 | CN1CCN(S(=O)(=O)c2ccc3c(c2)CN(C(=O)C(C)(C)C)CC3)CC1 | -8.91%
11 | O=C(CCc1cc2n(n1)CCCNC2)N1CCN(C2CCCC2)C(=O)C1 | 2.68%
12 | Cc1ccc(CN2CCNC(=O)C2CC(=O)NCc2n[nH]c(C)n2)cc1 (stereo not given) | -3.83%
13 | Cc1nc(CN2CCC(C(=O)O)(n3ccc(C(C)C)n3)CC2)co1 | -125%
14 | COc1cccc(-n2cc(CN(C)C(=O)c3cc[nH]n3)cn2)c1 | 16.3%
15 | CCc1nc(N)sc1C(=O)N1CCC(c2cc(O)nc(C)n2)CC1 | -2.56%
16 | CC(C)CN1CCN(Cc2nc3c(s2)CCCC3)[C@H]2CS(=O)(=O)C[C@H]21 | 8.19%
17 | CN(CCn1ccnc1-c1ccccn1)S(C)(=O)=O | 12%
18 | COc1ccc(C(=O)NCc2cccnc2N2CCOCC2)o1 | 3.1%
19 | O=c1c(CN2CCCCC2)coc2ccc(Cl)cc12 | -2.56%
20 | CNc1nc2c(c(C(=O)N3CCCC3)n1)CN(C(=O)CCSC)CC2 | -114%
21 | CN1CC2(CCCN(Cc3cccc(CCN)c3)C2)OC1=O (stereo not given) | 20%
22 | Cn1cncc1C(=O)N1CCCC(c2ccn[nH]2)C1 (stereo not given) | -4.78%
23 | CC(c1cncs1)N(C)Cc1ccc(CCC(C)(C)O)cc1 (stereo not given) | 4.68%
24 | CC(C)n1cnnc1CN(C)Cc1cnc(-c2ccccn2)nc1 | 11.9%
25 | c1cn(Cc2nnc(C3CCN(C4CCNCC4)CC3)n2C2CC2)cn1 | 1.74%
26 | Cn1cc(C(=O)N2CC[C@@]3(O)CCN(C(=O)C4CCCC4)C[C@H]3C2)cn1 | -138%
27 | CN1CCC(CNC(=O)c2cccc(CN3CCCCCC3)c2)C1 (stereo not given) | -5.39%
28 | O=S(=O)(Cc1c(F)cccc1Cl)NCCCN1CCCCCC1 | -10%

Row | SMILES | cytotoxicity at 10 µM
29 | CCCOC(=O)N1CCC(c2nnc(Cn3cccn3)n2C2CC2)CC1 | -8.52%
30 | COCCN(C)C[C@@H]1CN(c2cc(C)nc3ccccc23)C[C@@H]1CO | -1.92%
31 | COCCC(=O)N1CCC2(CC1)CC(c1ccccc1)CN(C)C2 (stereo not given) | -14.4%
32 | Cc1nc(CN(C)C2CCN(Cc3ccc(Cl)s3)C2)no1 (stereo not given) | -2.84%
33 | CCc1nc(C(=O)N2CCOCC2)nn1-c1ccccc1Cl | -9.29%
34 | Cn1cc(C2CCCN2C(=O)c2cn(-c3ccccc3)nn2)cn1 (stereo not given) | -24%
35 | Cc1nccn1CCCC(=O)N1CCCC(c2noc(C(C)C)n2)C1 (stereo not given) | -35.8%
36 | CC(=O)N1CCC(NC(=O)N(C)Cc2c(C)noc2C)CC1 | -6.33%
37 | Cc1ccsc1CNCC1CCCN1c1cccnn1 (stereo not given) | -4.48%
38 | CCN(Cc1ccc2c(c1)OCO2)C(=O)c1cccnc1O | -9.51%
39 | Clc1snnc1CN1CCCC1Cn1cccn1 (stereo not given) | -17.9%
40 | CCc1[nH]ncc1C(=O)N1CCCC(n2cncn2)C1 (stereo not given) | -18.9%
41 | Cc1nc(C)c(C(=O)NCCNc2ncccc2C(F)(F)F)s1 | -3.08%
42 | CCc1n[nH]c(C2CN(C(=O)c3ccc(NC4CC4)nc3)CCO2)n1 (stereo not given) | 5.77%
43 | COc1ccc(OC)c(C(=O)N(C)Cc2nnc3ccccn23)c1 | -0.972%
44 | Cc1cnn(CC2CCCN2C(=O)c2ccc(OC(C)C)nc2)c1 (stereo not given) | -6.13%
45 | CCNC(=O)[C@@H]1CCCN1[C@@H](C(=O)NC)c1ccccc1OC | -4.51%
46 | COc1ncccc1C(=O)N1C[C@@H]2COC[C@]2(CN(C)C)C1 | -143%
47 | CN1CC2(CNCCN(C(=O)Nc3ccccc3)C2)CC1=O (stereo not given) | 1.26%
48 | c1cc(CNCc2ccnc(N3CCOCC3)c2)c2c(c1)OCO2 | 2.75%
49 | Cn1cc(CN2C[C@H]3CN(c4cncnc4)C(=O)[C@H]3C2)cn1 | -0.0682%
50 | Cc1cccc(CN2CCOCC3(CCN(C4CCOCC4)C3)C2)n1 (stereo not given) | -0.124%
51 | Cc1nnc(N2C[C@@H](OCC3CCCC3)[C@H]3OCCC[C@H]32)s1 | 14.3%
52 | COCCN1C[C@@H]2CC[C@H]1CN(Cc1nc3ccccc3n1C)C2 | -11.2%
53 | COCC1N(C(=O)c2ccc3c(c2)OCCCO3)C2CCC1(O)CC2 (stereo not given) | -5.3%
54 | CCn1c(=O)[nH]c2cn(-c3cccc(Cl)c3)c(=O)n21 | 0.0452%
55 | Cc1cc(C)n(CC(=O)N2C[C@H]3CC[C@@H](C2)N(CC2CCC2)C3)c(=O)n1 | 13.3%
